Compounds with a hit are over-represented: about 3.4% of the library has one in this group of screens.
VIM-2 inh – blocks Pseudomonas aeruginosa VIM-2 metallo-beta-lactamase; purified VIM-2, nitrocefin hydrolysis, epi-absorbance fluorescence; inhibition, % at 5.6 µM; 0.89% of 290,000 active; AID 1527;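 active = inhibition above the mean of all tested compounds plus 3 SD, cutoff set per screening run, cut at about 7.5% in these data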;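 note: red hydrolysis product quenches plate fluorescence so inhibitors raise well fluorescence; 0% = enzyme with DMSO and 100% = DMSO without enzyme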
CHT allo act – allosteric activators of human choline transporter CHT; B-score at 10 µM; 0.49% of 310,000 active; CHT-expressing cells, membrane potential dye, choline EC20; active compounds read high; LV-AA mutant CHT in HEK293 cells;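 active = initial fluorescence not abnormally high and integrated response B-score, plate-corrected, over 3 SD above library mean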
Target sequence (Q9GZV3 whole entry, looked up): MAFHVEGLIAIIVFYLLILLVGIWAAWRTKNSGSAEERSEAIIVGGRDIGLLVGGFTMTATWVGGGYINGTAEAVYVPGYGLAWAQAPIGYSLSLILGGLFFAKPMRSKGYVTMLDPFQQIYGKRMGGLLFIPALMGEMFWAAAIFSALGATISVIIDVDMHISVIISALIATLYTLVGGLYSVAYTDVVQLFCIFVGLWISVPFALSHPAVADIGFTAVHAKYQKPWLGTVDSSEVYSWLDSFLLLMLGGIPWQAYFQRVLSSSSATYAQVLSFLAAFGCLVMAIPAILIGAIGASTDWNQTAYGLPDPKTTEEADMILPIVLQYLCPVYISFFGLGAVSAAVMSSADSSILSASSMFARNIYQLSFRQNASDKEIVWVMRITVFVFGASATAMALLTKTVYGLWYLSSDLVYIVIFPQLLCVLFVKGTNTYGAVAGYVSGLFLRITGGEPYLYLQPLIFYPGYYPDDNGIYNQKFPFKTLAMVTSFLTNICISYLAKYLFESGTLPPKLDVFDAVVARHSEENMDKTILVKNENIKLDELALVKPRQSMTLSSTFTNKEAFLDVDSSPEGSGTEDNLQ
TMEM16A inh – mouse TMEM16A channel inhibition, primary screen; HEK293 TMEM16A/YFP iodide influx fluorescence, ionomycin; normalized B-score (activity score, 25-100; higher = stronger inhibition) at 10 µM; 1.2% of 310,000 active; AID 588511;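 active = ratio plate-corrected score three or more library SD toward inhibition, starting fluorescence score within five deviations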;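 note: score derived from kinetic fluorescence span divided by baseline fluorescence per well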
IMP-1 inh-1 – blocks Pseudomonas aeruginosa IMP-1 metallo-beta-lactamase; purified IMP-1, nitrocefin hydrolysis, epi-absorbance fluorescence; inhibition, % at 5.6 µM; 0.45% of 290,000 active; AID 1556;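 active = inhibition above the mean plus 3 SD of all compounds in the same screening run, cut at about 4.5% in these data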;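 note: 0% = IMP-1 with DMSO and 100% = DMSO wells lacking enzyme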
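System – purified recombinant IMP-1 beta-lactamase · Input – IMP-1 dispensed at 0.2 nM · Timing – 15 min preincubation plus 25 min reaction at 25 °C · Signal – Epi-absorbance fluorescence, 480 nm excitation, 530 nm emission · Measure – percent IMP-1 inhibition derived from blank-referenced optical density · Controls – Enzyme-plus-DMSO low control, enzyme-free DMSO high control · Replication – singlicate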
TMEM16A act – activators or potentiators of mouse TMEM16A chloride channel; HEK293 TMEM16A/YFP-H148Q/I152L, iodide quench fluorescence; active compounds read low; B-score at 10 µM; 0.3% of 340,000 active; AID 623877;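 active = fluorescence-ratio B-score plate-corrected deviation score at least 3 library SD below zero, with starting fluorescence score within 5 deviations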;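 note: channel opened by trigger with iodide after compound preincubation; score built on the fluorescence ratio of max minus min over baseline; more negative score means more quench and so TMEM16A activation or potentiation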
CHT block – inhibitors of human choline transporter CHT | Q9GZV3 | B-score at 10 µM | 0.86% of 310,000 active | AID 488975 | CHT-expressing cells, membrane potential dye, choline response; active compounds read low;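 active = B-score over 3 SD under the library average, and starting fluorescence ratio not unusually high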;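 note: choline stimulus applied at its EC90 after an EC20 pre-addition; B-score computed on integrated fluorescence ratio after choline addition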
IMP-1 inh-2 – IMP-1 inhibition, counter-screen for VIM-2 inhibitors; inhibition, % at 5.6 µM; shares compounds with VIM-2 inh; purified IMP-1, nitrocefin hydrolysis, epi-absorbance fluorescence; 1,300 tested, under 10 active; call rule not given here;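 note: 0% = enzyme with vehicle and 100% = vehicle without enzyme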
VIM-2 FRET inh – VIM-2 FRET inhibition, artifact counter-screen; shares compounds with VIM-2 inh; purified VIM-2, CCF2 FRET substrate hydrolysis; inhibition, % at 5.6 µM; 23% of 1,300 active; AID 1857;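 active = inhibition above the mean of all tested compounds plus 3 SD, cut at about 19% in these data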;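 note: 0% = VIM-2 plus DMSO and 100% = no enzyme wells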
TEM-1 inh – TEM-1 inhibition, counter-screen for VIM-2 inhibitors; 3% of 1,300 active; inhibition, % at 5.6 µM; AID 1866; Purified TEM-1, nitrocefin hydrolysis, epi-absorbance fluorescence; shares compounds with VIM-2 inh;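 active = inhibition above that campaign's mean inhibition plus 3 SD, cut at about 0.46% in these data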;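 note: 0% = TEM-1 with DMSO and 100% = TEM-1 with 100 µM potassium clavulanate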
VIM-2 confirm 2 – confirmation of P. aeruginosa VIM-2 metallo-beta-lactamase inhibitors. shares compounds with VIM-2 inh. purified VIM-2, nitrocefin hydrolysis, epi-absorbance. inhibition, % at 5.6 µM. 96% of 1,300 active;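 active = inhibition of the VIM-2 beta-lactamase enzyme above about 11% from the earlier first-round screen, limit read from the data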;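 note: 0% = VIM-2 with DMSO and 100% = buffer wells without enzyme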
Numbers without * were called inactive; i = inactive; · = no result given.

SMILES	VIM-2 inh	CHT allo act	TMEM16A inh	IMP-1 inh-1	TMEM16A act	CHT block	IMP-1 inh-2	VIM-2 FRET inh	TEM-1 inh	VIM-2 confirm 2
CN1CCN(c2ccc(NC(=O)COc3ccccc3Cl)cc2)CC1	20*	i	i	-3	i	i	-3	-1	-6	40*
N#Cc1cc(Cl)c(NCC2CCCO2)cc1C#N (stereo unspecified)	1	i	i	1	i	i	·	·	·	·
COc1cc(OC)cc(-c2c(-c3ccc(C(C)=O)cc3)c3cc(-c4cccc5[nH]ccc45)ccc3n2C)c1	·	·	·	·	i	·	·	·	·	·
CNC[C@H](CC1CCCCC1)NC[C@H](CO)NCCc1cccc(C(F)(F)F)c1	21*	i	i	-1	i	i	-3	-5	-6	30*
COc1ccc(C(=O)CSc2nc(-c3ccccn3)nc(C)c2Cl)cc1	29*	i	i	-4	i	i	-5	-26	-6	61*
Cc1ccc(N=Cc2cc3c(cc2O)OC(N)=C(C#N)C3c2ccccc2)cc1 (stereo unspecified)	-2	i	i	-3	i	i	·	·	·	·
COC(=O)CSc1nc(C(C)C)nc2ccccc12	-7	i	i	-4	i	i	·	·	·	·
O=C(CSc1nnc(CNC(=O)c2cccs2)o1)Nc1ccccc1C(F)(F)F	-2	i	i	-3	i	i	·	·	·	·
Cc1cccc2nc(CSc3ccc(Cl)cc3)cn12	-2	i	i	-2	i	i	·	·	·	·
CCCc1cc(NCCCn2ccnc2)n2nc(C)c(-c3ccccc3)c2n1	26*	i	i	-3	i	-7.1*	-3	-30	-5	47*
CN(C)CCCSc1nc(-c2ccccc2)nc2c1CCC2	35*	i	i	1	i	i	-2	3	-7	57*
CC(=O)N/N=C/c1cc(C(C)C)cc(/C=N/NC(C)=O)c1O	34*	i	i	0	i	i	-1	12	-2	47*
CN1CCN(c2ccc(NC(=O)c3ccc4c(c3)OCO4)cc2)CC1	18*	i	i	-4	i	i	-4	0	-7	31*
S=c1[nH]nc(-c2cccnc2)n1C1CCCCC1	16*	i	i	-5	i	i	-3	45*	-8	26*
CN(C)S(=O)(=O)c1cccc(NC(=S)NN=C(Cc2ccccc2)Cc2ccccc2)c1	15*	i	i	-4	i	i	-4	1	-8	4
Cc1ccc(-c2noc(CCC(=O)NC3CCCC3)n2)cc1	-1	i	i	-2	i	i	·	·	·	·
Cc1ccc(S(=O)(=O)N(C)C)cc1NC(=S)NC12CC3CC(CC(C3)C1)C2	-3	·	·	-5	i	·	·	·	·	·
CCOc1ccc(S(=O)(=O)Nc2ccc(C(=O)N3CCCC3)cc2)cc1	-2	i	i	0	i	i	·	·	·	·
Cc1ccc(S(=O)(=O)N2CCN(C(=O)CNC(=O)c3ccc(Br)o3)CC2)cc1	·	i	i	·	i	i	·	·	·	·
COc1ccc2nc(C)cc(N3CCN(c4ccccc4)CC3)c2c1	-2	i	i	0	i	i	·	·	·	·
CCn1c(-c2nn(-c3ccccc3)ccc2=O)n[nH]c1=S	18*	i	i	-1	i	i	-3	34*	-6	23*
